Test system: MS2 coat protein
Assay: apparent Kd, MS2 coat protein; higher = weaker binding; RNA-MaP array; FMN 200 µM where present
Summary of the method: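 SNAP-549-labelled MS2 coat protein, doubled from 0.7 or 1.5 nM to 3 µM, was titrated over designs transcribed by stalled E. coli RNA polymerase on Illumina sequencing-chip clusters. Titrations were run without and then with constant ligand in 100 mM Tris-HCl pH 7.5, 80 mM KCl, 4 mM MgCl2, BSA, DTT, yeast tRNA and Tween-20. The apparent Kd is the median of filtered per-cluster fits to green signal normalised to red-channel RNA signal and control-cluster median Fmax.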

[1] = designed as: ON switch for flavin mononucleotide, no ligand
[2] = ligand present: flavin mononucleotide, designed as: ON switch for flavin mononucleotide
[3] = designed as: OFF switch for flavin mononucleotide, no ligand
[4] = ligand present: flavin mononucleotide, designed as: OFF switch for flavin mononucleotide

| Sequence | apparent Kd [1] [nM] | apparent Kd [2] [nM] | apparent Kd [3] [nM] | apparent Kd [4] [nM] |
| --- | --- | --- | --- | --- |
| ACACAUGAGGAUCACCCAUGUAGCUGGCGUCUGUGCCAGCCACAGGAUAUACGGCAACACAAGCCGUAGAAGGGUGAUAAACAC | 85.3 | 36.5 | – | – |
| AGAUCACAUGAGGAUCACCCAUGUGAGGAUAUGAUACUAUGUACUUCGGUACAUAGUAUCAGAAGGCAUAUGAA | – | – | 27.7 | 33.4 |
| CCUCUACAUGAGGAUCACCCAUGUGAGGAUAUAAGAUUGCGGAUUCCGCACUACGGUCUUAGAAGGCGCGUGGA | – | – | 19 | 38.1 |
| UGGUCAUCAUCAGGAUAUUAACGUGGGCUACUUUAAGAAGGGAUAGUGGGAGAGGAUGUGAAACAUGAGGAUCACCCAUGUUGU | 15.7 | 12.3 | – | – |
| GGAGAACAUGAGGAUCACCCAUGUGGAUGGGCGCUAGGAUAUGCGAGAGGGUGGAGAGAAGCAGAAGGAGUGGAUA | 62.2 | 54.5 | – | – |
| UGUAACCAAGGAUAUACAUGAGGAUCACCCAUGUAAUGUAGUAUAGUGUGUGUGAGGUGUAGAAGGAGGGAUGU | – | – | 76.3 | 73.6 |
| GCGAUUUUGUAAGGAUAUACACGAGUUUUAAGUGUAGAAGGUACUUACAUGAGGAUCACCCAUGUAUAAAUGUAUAAUAGUCGC | 9.11 | 7.51 | – | – |
| CGUCAGUGAGGAUAUGGUAUCGUGUACAUGAGGAUCACCCAUGUUUCUUGGGACUAUAUACUAGAAGGCACUGACG | – | – | 16 | 35.3 |
| CCCACGAGCGUAGGAUAUACAUGAGGAUCACCCAUGUAGGCACAAUGUCCCAGCUAGUGACCAGUGUAGAAGGACGUGUCUGGG | – | – | 50.8 | 107 |
| CAGGUAGACUGAGGAUAUACAAUAAACAGCUAGUCUAUCUAGCUGCCCACAUGAGGAUCACCCAUGUAGAAGGCAGUCUGCCUG | – | – | 18.1 | 52.5 |
| CUUUCGUGAGGAUAUGAAACUUCGAUCGUGAGAUCGAGGCUACAGAAGGCACAUGAGGAUCACCCAUGUUCCUC | – | – | 34.6 | 420 |
| GUGCCUUGGGAGAAGGUUAUGUGCAAAGCAUUUAAAGGAUAUUCAUACCGGAAACGGACAUGAGGAUCACCCAUGUGGCACAAA | 621 | 150 | – | – |
| GUAGCAUAGGCAGGAUAUUCAUAUAAUAAAUAAACAUGAGGAUCACCCAUGUGGCGAAAGCCUUGGGAGAAGGGCCAAUGCUAC | 933 | 60.9 | – | – |
| AACCUAUUACAGAAGGCCAGCUACAUGAGGAUCACCCAUGUCGAGUCAUGGAGGAUAUGUAGUAAUUUACUCACAGAUGAGUGC | 25.8 | 5.31 | – | – |
| GGAUUUCCUGAGGAUAUUGUAUCACCUGAUUGAUAAGAAGGCAGAACAUGAGGAUCACCCAUGUGGGUACUCGG | – | – | 134 | 135 |
| GGAUAGAACAGAGGAUAUACGUGCUAGAGAUACUAGCAAAAUUUCCUCACAUGAGGAUCACCCAUGUAGAAGGCUGUCCUAUCG | – | – | 11.8 | 208 |
| GCAAAACAUGAGGAUCACCCAUGUCAACAAAAUCAAGGAUAUGAGCCGGCAAUGCCAGCAUCAGAAGGUGAACCUU | 81.9 | 86.5 | – | – |
| CGCUGGUGACAGCAUCCAUCAAAACAUGAGGAUCACCCAUGUAGAAGGCUGUACGGUUACCGUACAGAGGAUAUACAAUGAUGC | – | – | 15.1 | 28.4 |
| GGAUAGGACAGAGGAUAUACGUGCUAGAGAUACUAGCAAAAUUUCCUCACAUGAGGAUCACCCAUGUAGAAGGCUCUCCUAUCG | – | – | 8.7 | 31.5 |
| UUGUUCUGAGGAUAUACAUGAGGAUCACCCAUGUGUUUCUGCUAGGAGACUAGCGAAUGUAGAAGGCUGUUCUC | – | – | 19.4 | 19.9 |
| GAUCAACAUGAGGAUCACCCAUGUGAGGAUAUGAUACUAUGUACUUCGGUACAUAGUAUCAGAAGGCACAUUGA | – | – | 87.2 | 367 |
| GUUUAGUGAGGAUAUGUGGCAUCGCUCGAGCGCGGUCGGCUACAGAAGGCACAUGAGGAUCACCCAUGUUUCUC | – | – | 41.8 | 471 |
| GGACGUCUCGUUUACAUGAGGAUCACCCAUGUCGAUAGACAUGAGGAUAUGGAUCCGAAUCGGAUCCAGAAGGCAUGGACGUCC | 486 | 35 | – | – |
| UGUCCAUAGCAGAAGGCAUGUCAAAAGACAUGAGGAUCACCCAUGUAAACAUGAGGAUAUGCUAUGGACUAAGAGCGAAAGCUC | – | – | 8.57 | 5.66 |
| AAUGGCUGGUGAACUUGGUCACAUGAGGAUCACCCAUGUUAUGAGGAUAUCGCUGCACAUUGACGUGAGAAGGCAUAGCAAGCC | – | – | 132 | 453 |
| GGAUAGGACAGAGGAUAUGCCGAUAGGAUCUACUAUCGAAGAAUCCUCACAUGAGGAUCACCCAUGUAGAAGGCUGUCCUAUCG | – | – | 23.8 | 131 |
| CGAUGACUGGUGAGGAUAUCGUGUUCGAAAGAACGUGAGAAGGCACAUGAGGAUCACCCAUGUGAUCCUCAUCG | – | – | 29.8 | 206 |
| GGAGGACAUGAGGAUCACCCAUGUGGAUGGGCGCUAGGAUAUGCGAGAGGGAAGAGUGGAGCAGAAGGAGUGGGUU | 50.8 | 47.3 | – | – |

| Sequence | apparent Kd [1] [nM] | apparent Kd [2] [nM] | apparent Kd [3] [nM] | apparent Kd [4] [nM] |
| --- | --- | --- | --- | --- |
| AUCAGCUCGUCAGGAUAUACGUCACUGCGUCAGCAGUGUGGUAAGAUCACAUGAGGAUCACCCAUGUAGAAGGGACGGGCUGAU | – | – | 13.8 | 253 |
| GUCAGCUCGUGAGGAUAUACAACACUGCUUCGCCAGUGUAUUAAGAUCACAUGAGGAUCACCCAUGUAGAAGGCACGAGCUGAU | – | – | 14.4 | 216 |
| GUUACCGUAGGAUAUACAUGAGGAUCACCCAUGUACUCAGUCGAUGGAUAAGAGUACUGUAGAAGGGCGCCGGC | – | – | 140 | 150 |
| UCAGGCUUCGAGAAGGACAUGAAUCGUAGCAUUGCUACGAUGAAUUAUACAUGAGGAUCACCCAUGUAGGAUAUCGGAGUCUGC | – | – | – | 6.34 |
| CGAGAUACGCUCGUCCGAAAGGAACAUGAGGAUCACCCAUGUAGAAGGCGAUCCGCAACUCGGAUUGAGGAUAUAUACUGCAGA | – | – | 139 | 91.2 |
| GCAGCUAUUAUUAUACAUGAGGAUCACCCAUGUUACAUGUGUAAGGAUAUUGAAGUUUUUAUAAUCAAGAAGGUACUAUGCUGC | 14.4 | 9.33 | – | – |
| AACAGUACAGGAUAUACAUGAGGAUCACCCAUGUGAGAAUUAAGUGGCGUACCACAUAGUAGAAGGGUACUGGA | – | – | 71 | 156 |
| ACAUGCUGCCGGCAGGAUAUCGCUUGGCGGACAUGAGGAUCACCCAUGUGAGAAAGUCGCGCGCGCGAGAAGGGCCAUGGUAUCAG | 98.2 | 80 | – | – |
| CAAUGGUUCCUUAUACUCUCGUCACAUGAGGAUCACCCAUGUAGAAGGCAGCCGGGCUGUCAGGCUGAGGAUAUACAUUUAAAA | – | – | 17.8 | 54.9 |
| UGGUACUAGGGAGGAUAUGGGAAGAUACAUGAGGAUCACCCAUGUUUAAGAAUGCCGAGAGGCAACUAGAAGGCCCUAGGACCU | 434 | 18.5 | – | – |
| UGUCGGAGCAGAGGAUAUUACAUGAGGAUCACCCAUGUAUGAACCAAUAGCUGAAAACAGCAAUGUAAGAAGGCUGCUCCGACA | – | – | 11.5 | 176 |
| AGUUUGUUUGAGAAGGUGAAGUGGAAACAUGAGGAUCACCCAUGUAUUAGGAAGCCUGGUUUUGUCAAGGAUAUCGGGUAAACA | – | 13.9 | – | – |
| UUGGAAAACAUGAGGAUCACCCAUGUGAAGCCGGCUAGUACACAGGAUAUCCAGAACGCCGAGUUGGAGAAGGGUGAUCAGUCG | 38 | 80.4 | – | – |
| GCCUCACAUGAGGAUCACCCAUGUCAGGAUAUAGGAGACGGCAGAAAUCCUGCCAUCGCUAGAAGGGACUGGCA | – | – | 23.9 | 105 |
| UUAUAAAGUGUGAGGAUAUGCUGGUCCUUGGAUCAGCAGAAGGCACAUGAGGAUCACCCAUGUAAUAUAUUUUU | – | – | 89.8 | 309 |
| GGAUAGGACAGAGGAUAUACGUGCUAUAGAUACUAGCAAAAUUUCCUCACAUGAGGAUCACCCAUGUAGAAGGCUGUCCUAUCG | – | – | 16.8 | 354 |
| CUCGUUAUGUUAGGAUAUGAUGCAUCCCGAUAAUCAGAAGGAACAUGAGGAUCACCCAUGUGACAUUUGGUGAAAACAAGCCAA | – | – | 6.35 | 7.87 |
| UAGUAUAAGGGCAUUAAACAUGAGGAUCACCCAUGUACGAUAGAGGAUAUGCAUUUCAGUUGAGAGUAGAAGGUUAGAGAAUUG | – | – | 37.2 | 43.4 |
| AAAAAAAAAAGGCAGGAUAUCCAAAAAAAAACAUGAGGAUCACCCAUGUAAAAAAAAAAAAAAUGGGAGAAGGGUCAAAAAAAAAA | 88.8 | 34 | – | – |
| GACUGCCGAGGAUAUACAUGAGGAUCACCCAUGUGCUUCAGCAUUUUUUGAUGCAUGGGUAGAAGGCGGUAGUU | – | – | 453 | 326 |
| AGCUGUGGCCGAGGAUAUCUAACAAUCCUAACCGAAAUAUAAUCGGACAUGAGGAUCACCCAUGUAGAGAAGGCGGUCUCAGCA | – | – | 92.4 | 237 |
| AGCUAGUACCGAGGAUAUACAUACAUGAGGAUCACCCAUGUAUACAUGAAUAAAUGAGACUACAUGUAGAAGGCGGUACUAGCA | 71.1 | 20 | – | – |
| GUCGGAAACGACAAACGUAGCAUACGAGAAGGCUGAUCCACGACAUGAGGAUCACCCAUGUAUUUAGAGGAUAUUGGAUGCUAC | 126 | 20.3 | – | – |
| AUGGUUGUCGUAGGAUAUGUAGGAUAUUCCUACAUGAGGAUCACCCAUGUUCGCAUGGAAGAAGGACGGAAGGACGAUGACCAG | 452 | 163 | – | – |
| CCCAAACUUGGGCUUGGUUGUGCAUAGGAUAUCCUUGGACAUGAGGAUCACCCAUGUACAACUGUGGAGAAGGGUGCAGGACCU | 39.1 | 16.4 | – | – |
| UCACAGGUUUAAGGCGUUCCCAGACAUGAGGAUCACCCAUGUAGAAGGACCGUAAGAAAUUUUCGGUAGGAUAUACAUUCAGGG | – | – | 28 | 31.9 |
| GCAGCGUAUGUAGGAUAUCGGUCAGUUUCUGAUCGAGAAGGACAUGAGGAUCACCCAUGUAAAUUACCGACUCUGUCGGGCUGC | – | – | 6.64 | 8.6 |

— the EternaBench riboswitch data
